High-throughput results: PubChem, several laboratories
PLAP act – human PLAP activation; P05187; activation fold at 20 µM; AID 696; 1.2% of 96,000 active; purified PLAP enzyme, luminescent substrate read-out; stronger effect = higher value; in the data active = activation fold above about 2
Target sequence (P05187 whole entry, looked up): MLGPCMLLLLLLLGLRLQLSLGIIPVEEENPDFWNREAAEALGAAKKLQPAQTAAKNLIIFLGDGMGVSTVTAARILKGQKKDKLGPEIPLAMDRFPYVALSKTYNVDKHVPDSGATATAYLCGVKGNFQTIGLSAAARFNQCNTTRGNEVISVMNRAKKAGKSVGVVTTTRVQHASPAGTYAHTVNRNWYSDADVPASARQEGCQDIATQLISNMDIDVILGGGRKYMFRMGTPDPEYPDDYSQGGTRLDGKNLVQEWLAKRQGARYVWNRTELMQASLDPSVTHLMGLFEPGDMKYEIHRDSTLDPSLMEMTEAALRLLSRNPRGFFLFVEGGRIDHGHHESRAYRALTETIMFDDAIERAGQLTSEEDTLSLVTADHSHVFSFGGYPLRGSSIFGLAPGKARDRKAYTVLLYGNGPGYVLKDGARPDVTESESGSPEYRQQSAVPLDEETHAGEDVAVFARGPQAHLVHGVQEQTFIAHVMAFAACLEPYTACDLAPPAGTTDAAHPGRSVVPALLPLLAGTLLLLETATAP
PostGolgi ctrl – yeast control strain growth, post-Golgi counter-screen | 5% of 98,000 active | efflux-deficient yeast background strain, growth absorbance A615, 16 h | inhibition, % at 10 µM
E coli WT exp – E. coli BW25113 growth inhibition, expanded screen. OD600 absorbance. growth inhibition, % at 100 µM. 0.15% of 98,000 active. AID 710;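 active = growth inhibition above about 50% at one test dose, limit read from the data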;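 also: growth measured after 20 h incubation at 37 °C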
Ecoli tolC – E. coli tolC mutant growth inhibition; 2.2% of 65,000 active; E. coli BW25113 tolC mutant growth, OD615; AID 573; growth inhibition, % at 10 µM (by protocol);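 active = growth inhibition at or above a cutoff equal to the mean over every tested compound plus 3 SD, cut at about 60% in these data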;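 also: growth measured after 20 h incubation at 37 °C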
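Test system: E. coli BW25113 ΔtolC::kan bacteria | Medium: Kanamycin-containing LB broth (50 µg/mL) | Dosing: One dose of 10 µM final | Times: 20 h incubation with compound, 37 °C | Detection: Optical density read at 615 nm | Read-out basis: Percent growth inhibition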
PostGolgi yeast – growth inhibition of a yeast mutant, post-Golgi transport screen | post-Golgi transport phenotypic cell assay | inhibition, % at 10 µM | 0.9% of 98,000 active;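 also: yeast cells grown in 1536-well plates; yeast grown about 18 h at 30C before absorbance read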
HePTP inh – human HePTP phosphatase inhibition. inhibition, % at 20 µM. recombinant HePTP phosphatase activity, OD absorbance. 0.64% of 110,000 active; in the data active = inhibition above about 50%;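 also: plate controls were vehicle for no effect and reference inhibitor for full effect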
The depositor's hits bear a star; . = not tested or not shown. The list is not random: actives were taken first. Their share in the collection is about 5.4%. Rule as the data show it, unless noted: active = inhibition above about 30%; inactive = the rest.

SMILES | PLAP act | PostGolgi ctrl | E coli WT exp | Ecoli tolC | PostGolgi yeast | HePTP inh
CCN(CC)c1ccc(/C=N/n2c(=S)[nH]nc(C)c2=O)cc1 | 1 | 6.7 | -1.0 | -3.6 | 1.1 | 0.4
O=C1c2ccccc2C(=O)C1c1cccc2ccccc12 | . | . | . | . | . | -0.3
COc1ccc(C(=O)c2ccc(N3CCOCC3)c([N+](=O)[O-])c2)cc1 | . | . | . | . | . | 3.0
CC1CC(C)(C)N(C(=O)CSc2ccc(-c3ccc(F)cc3)nn2)c2ccccc21 (stereo not drawn) | 1.2 | 36.5* | -5.0 | . | -23.2 | .
CCCOC(=O)c1ccc(Oc2cn[nH]c2-c2ccc(OCC)cc2O)cc1 | 1.4 | 0.0 | 11.0 | 69.8* | 2.2 | 3.7
O=C(/C=C\c1ccco1)Oc1ccc(/C=N\NC(=O)c2cncc(Br)c2)cc1 | . | . | . | . | . | 57.5*
CCCNC(=O)C1CCN(S(=O)(=O)c2c(C)noc2/C=C\c2ccc(OC)cc2)CC1 | 1 | 6.8 | -5.0 | . | -14.8 | .
Cc1ccc(-c2[nH]nc(N)c2N=Nc2cccc(Cl)c2C)cc1 | 1.1 | 44.5* | -16.0 | . | 15.4 | .
Cc1noc(/C=C/N(C)C)c1S(=O)(=O)N1CCCC(C(=O)NCc2ccc(F)cc2)C1 (stereo not drawn) | 1.1 | 2.0 | 9.0 | -2.6 | 3.0 | 1.5
O=C(CCNc1cc(Cl)cc(Cl)c1)c1cccs1 | 0.6 | 16.0 | 4.0 | . | -2.8 | .
CC(=O)C(C)Oc1cc(C)cc2oc(=O)c(C)c(C)c12 (stereo not drawn) | 1.1 | 3.8 | 0.0 | -0.2 | 5.0 | 3.0
O=C1c2ccccc2C(=O)N1CCCCN(C(=O)c1ccco1)c1ccc(Cl)cc1 | 1.4 | 30.6* | -10.0 | 44.5 | 2.4 | 6.9
COc1ccc(OC)c(-n2c(SCC(N)=O)nnc2-c2c[nH]c3ccccc23)c1 | 1.4 | 4.1 | 3.0 | -10.6 | -3.1 | 10.8
CN(CC(=O)Nc1ccccc1N1CCOCC1)S(=O)(=O)c1ccc(Cl)cc1 | 1 | 24.4 | -4.0 | . | 14.0 | .
Cc1ccc(-c2nc3ccccc3[nH]2)cc1NC(=S)NC(=O)c1ccccc1Br | 1.1 | 37.2* | -5.0 | . | 6.2 | .
O=C(NCc1cccs1)C1CCCN(c2nc3ccccc3o2)C1 (stereo not drawn) | 0.8 | 42.5* | -3.0 | 4.4 | 12.7 | -7.3
Cc1c(C(=O)N2CCc3ccccc3C2)sc2nc(-c3ccccc3)cn12 | 1.3 | 46.9* | -14.0 | 67.4* | 5.0 | .
Cc1nn(-c2ccccc2)c(Cl)c1C1C(C#N)=C(N)OC2=C1C(=O)CCC2 (stereo not drawn) | 1.3 | 5.0 | 2.0 | 15.7 | -5.1 | -6.0
CC(C)N1CCC2(CC1)N=C(c1ccc3c(c1)OCO3)CC(c1cc(Cl)ccc1O)N2 (stereo not drawn) | 1.2 | 50.1* | 29.0 | 100.0* | 15.0 | 12.8
Cc1ccc(CNC(=O)Cc2csc(Nc3nc(=S)[nH]c4ccccc34)n2)cc1 | 1.5 | 0.4 | -3.0 | . | 2.0 | .
O=C(c1cccs1)N1CCN(C(=O)c2ccco2)c2ccccc2C1 | 1 | 18.8 | -9.0 | 1.2 | -4.1 | 5.2
N#C/C(=C/c1ccc([N+](=O)[O-])o1)C(=O)Nc1cccc(Br)c1 | . | . | . | . | . | 87.2*
CCCCc1nn(-c2cc(Cl)ccc2OC)c2c1C(=O)CC(C)(C)C2 | 1.5 | 31.7* | -4.0 | . | -3.5 | .
O=C(c1ccccc1)N1CCCCC(Sc2nnc3ccccn23)C1=O (stereo not drawn) | 0.9 | 31.0* | -15.0 | -6.4 | -1.6 | 4.2
CCOc1cc(NC(=O)c2ccco2)c(OCC)cc1NC(=O)COc1ccccc1C | . | . | . | -5.8 | . | -5.9
SMILES | PLAP act | PostGolgi ctrl | E coli WT exp | Ecoli tolC | PostGolgi yeast | HePTP inh
CC(C)CNC(=O)c1ccc(COc2ccc(Cl)cc2Cl)o1 | 1 | 32.3* | 13.0 | . | -9.3 | .
O=C(CSc1ncnc2nc[nH]c12)c1ccccc1 | 1 | 6.3 | 2.0 | . | 2.6 | .
O=C1N(c2ccccc2)C2CS(=O)(=O)CC2N1c1ccc(Cl)c(Cl)c1 (stereo not drawn) | 0.8 | 7.3 | -3.0 | -11.0 | -4.2 | 7.5
Cc1cc(C(=O)CSc2nc3ccccc3[nH]2)c(C)n1C | 1.8 | 6.8 | -5.0 | 0.3 | 11.2 | 8.6
O=C(O)c1ccccc1C(=O)Nc1ccc(Nc2ccc([N+](=O)[O-])cc2[N+](=O)[O-])cc1 | . | . | . | . | . | -4.6
CCC(C)(C)n1nnnc1C(c1cccs1)N1CCc2ccccc21 (stereo not drawn) | 0.9 | 22.5 | -9.0 | 59.1 | -3.9 | 48.4
CCOC(=O)c1cnc2c(C#N)c(C)nn2c1-c1ccccc1 | 1 | 31.7* | -2.0 | -1.9 | 3.1 | -1.5
O=C(C1CCN(S(=O)(=O)c2ccc(Br)s2)CC1)N1CCc2ccccc21 | 0.9 | 52.1* | -12.0 | 14.3 | -6.5 | -0.1
Cc1cc(N)ccc1N1CCCC1 | 1.1 | 15.1 | -7.0 | . | -3.1 | .
Clc1cccc(-c2cc3nc4c(c(N5CCOCC5)n3n2)CCCC4)c1 | 1.8 | 88.1* | -4.0 | 25.2 | -1.2 | -10.9
COc1ccc(-c2cnn3c(N)c(S(=O)(=O)C(C)(C)C)cnc23)cc1 | 1.6 | 6.8 | 4.0 | . | -5.0 | .
N#Cc1c(N)nc2c(c1-c1cccc(O)c1)CCCCCC2 | 1 | 20.7 | 3.0 | 42.7 | -6.6 | 3.1
CCOC(=O)c1ccc2c(c1)n(CC)c(/C=C/Nc1ccccc1)[n+]2CC | 0.7 | 31.5* | 2.0 | . | -16.7 | .
COc1cc(OC)cc(C(=O)N[C@H](C(=O)NC23CC4CC(CC(C4)C2)C3)C(C)C)c1 | 1 | 28.5 | -13.0 | . | 47.2* | .
CCOc1ccc(NC(=O)c2nn(C)cc2Br)cc1 | 0.9 | 5.0 | 5.0 | -7.1 | -9.0 | 7.1
CC(C)(C)c1ccc(OCC(=O)OCCNC(=O)c2cccnc2)cc1 | 1.1 | 18.1 | 1.0 | . | -2.7 | .
O=C(CSc1nnc(CNc2cccc(Cl)c2)o1)OC1CCCCC1 | 1.1 | 31.4* | 2.0 | . | 24.6 | .
COc1ccc2c(c1)CCc1c(C(=O)Nc3cc(C)n(Cc4ccc(Cl)cc4)n3)noc1-2 | 0.8 | 0.4 | -9.0 | 7.5 | 0.5 | 5.6
O=C(Nc1ccccc1Sc1ccccc1)C1CCCO1 (stereo not drawn) | 1.1 | 38.2* | 0.0 | 10.2 | -3.0 | 7.5
COC(=O)c1[nH]c2cc(C)ccc2c1NC(=O)CN1CCc2cc(OC)c(OC)cc2C1 | 1.5 | 16.6 | -6.0 | 16.8 | 10.4 | -0.2
O=C(CS(=O)(=O)c1ccccc1)Nc1nc(-c2ccccc2)cs1 | 1.3 | 41.1* | -5.0 | 100.0* | -8.3 | 2.1
Cc1ccc(NCC(=O)N/N=C\c2cc(Br)cc(Br)c2OC(=O)c2cccc(F)c2)cc1 | . | . | . | . | . | -11.7
CC(=O)c1ccc(OC(=O)C2CC(=O)N(c3cccc(C)c3)C2)cc1 (stereo not drawn) | 0.9 | 1.8 | 3.0 | 6.2 | -5.8 | 1.2
CN(C)CCNc1oc(COc2ccc(Cl)cc2Cl)nc1C#N | 2* | -3.4 | 7.0 | . | 0.8 | .
CCOC(=O)c1c(NC(=O)C(F)(OC)C(F)(F)F)sc(C(=O)N2CCCCC2)c1C (stereo not drawn) | 1.2 | 11.5 | -9.0 | 77.7* | -14.1 | 10.9
SMILES | PLAP act | PostGolgi ctrl | E coli WT exp | Ecoli tolC | PostGolgi yeast | HePTP inh
COC(=O)c1sccc1NC(=O)Nc1cccc(Cl)c1Cl | 1 | 33.6* | -6.0 | . | -2.9 | .
CC(=O)CSc1nnc(-c2ccncc2)n1C | 1 | -1.6 | -8.0 | . | 4.5 | .
N#CCN(CC#N)C(=O)CCCOc1ccc(Cl)cc1Cl | . | . | . | . | . | -12.2
COc1ccc(-c2cc3nc4c(c(N5CCC6(CC5)OCCO6)n3n2)CCCC4)cc1 | . | . | . | 64.7* | . | -10.9
COc1ccc(-c2noc(CCC(=O)N(C)c3cccc(C)c3)n2)cc1 | 1.5 | 11.2 | -2.0 | 67.6* | -10.5 | 4.3
CCCCc1nc(NCC2CCCO2)c(C#N)c2c1COC(C)(C)C2 (stereo not drawn) | . | 95.8* | 2.0 | -3.0 | 2.2 | -2.8
